Test results published in ChEMBL document CHEMBL3085737, “Inducing secondary metabolite production by the endophytic fungus Fusarium tricinctum through coculture with Bacillus subtilis” (2013).

Assays:
Type in all cases: functional
[1] = system: Pseudomonas aeruginosa; test: Antibacterial activity against multidrug-resistant Pseudomonas aeruginosa B 63230 assessed as growth inhibition by broth microdilution method
Procedure, shortened: (§1)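 MIC by broth microdilution following CLSI guidelines. Inoculum made by direct colony suspension, giving 5 × 10^5 CFU/mL after the last dilution step. Compounds dosed from 10 mg/mL DMSO stocks up to 64 μg/mL top concentration, where final DMSO was 0.64%. Growth read as OD600 in a microtiter plate reader.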

[2] = system: Escherichia coli; test: Antibacterial activity against Escherichia coli ATCC 25922 assessed as growth inhibition by broth microdilution method
Procedure, shortened: (§2)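 MIC by broth microdilution following CLSI guidelines; inoculum made by direct colony suspension, 5 × 10^5 CFU/mL after the final dilution. Compounds were added from a 10 mg/mL DMSO stock, tested up to 64 μg/mL, giving 0.64% final DMSO at the top concentration. Growth was read as OD600 in a microtiter plate reader.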

[3] = system: Enterococcus faecalis; test: Antibacterial activity against multidrug and vancomycin-resistant Enterococcus faecalis UW 2689 assessed as growth inhibition by broth microdilution method; procedure, shortened: as §1
[4] = system: Streptococcus pneumoniae; test: Antibacterial activity against Streptococcus pneumoniae ATCC 49619 assessed as growth inhibition by broth microdilution method; procedure, shortened: as §2
[5] = system: Staphylococcus aureus; test: Antibacterial activity against multidrug and methicillin-resistant Staphylococcus aureus 25697 assessed as growth inhibition by broth microdilution method; procedure, shortened: as §1
[6] = system: Staphylococcus aureus; test: Antibacterial activity against Staphylococcus aureus ATCC 29213 assessed as growth inhibition by broth microdilution method; procedure, shortened: as §2
[7] = system: Bacillus subtilis; test: Antibacterial activity against Bacillus subtilis 168 trpC2 assessed as growth inhibition by broth microdilution method; conditions: subsp. subtilis str. 168; procedure, shortened: as §2

SMILES | MIC [1] [mg/L] | MIC [2] [mg/L] | MIC [3] [mg/L] | MIC [4] [mg/L] | MIC [5] [mg/L] | MIC [6] [mg/L] | MIC [7] [mg/L]
Cc1cc(=O)cc(Cc2cc(O)cc(O)c2)o1 | > 64 | > 64 | > 64 | > 64 | > 64 | > 64 | > 64
CC(=O)C[C@@H](O)Cc1cc2cc(O)cc(O)c2c(=O)o1 | > 64 | > 64 | > 64 | > 64 | > 64 | > 64 | > 64
O=C(O)c1cn(C2CC2)c2cc(N3CCNCC3)c(F)cc2c1=O [CIPROFLOXACIN] | 16 | – | 16 | 0.25 | 8 | 0.0625 | 0.16
CC[C@H](C)[C@H]1C(=O)O[C@H](C(C)C)C(=O)N(C)[C@@H](C(C)C)C(=O)O[C@H](C(C)C)C(=O)N(C)[C@@H](C(C)C)C(=O)O[C@H](C(C)C)C(=O)N1C [ENNIATIN B1] | > 64 | > 64 | 8 | 4 | 8 | 8 | 16
O=C(O)CNc1ccccc1C(=O)O | > 64 | > 64 | > 64 | > 64 | > 64 | > 64 | > 64
CN[C@H](CC(C)C)C(=O)N[C@H]1C(=O)N[C@@H](CC(N)=O)C(=O)N[C@H]2C(=O)N[C@H]3C(=O)N[C@H](C(=O)N[C@H](C(=O)O)c4cc(O)cc(O)c4-c4cc3ccc4O)[C@H](O)c3ccc(c(Cl)c3)Oc3cc2cc(c3O[C@@H]2O[C@H](CO)[C@@H](O)[C@H](O)[C@H]2O[C@H]2C[C@](C)(N)[C@H](O)[C@H](C)O2)Oc2ccc(cc2Cl)[C@H]1O [VANCOMYCIN] | > 64 | > 64 | – | 0.125 | – | – | 0.125
CC(C)[C@H]1C(=O)O[C@H](C(C)C)C(=O)N(C)[C@@H](C(C)C)C(=O)O[C@H](C(C)C)C(=O)N(C)[C@@H](C(C)C)C(=O)O[C@H](C(C)C)C(=O)N1C [ENNIATIN B] | > 64 | > 64 | > 64 | 16 | > 64 | > 64 | > 64
C=C1NC(=O)C(C)C(CCC(C)C(=O)/C=C/C(C)=C/CCC(C)CCCCCC)OC(=O)C(CCC(N)=O)NC(=O)C(C)CNC1=O (stereo not drawn) | > 64 | > 64 | > 64 | > 64 | > 64 | > 64 | > 64
CN(C)[C@@H]1C(O)=C(C(N)=O)C(=O)[C@@]2(O)C(O)=C3C(=O)c4c(O)cccc4[C@@](C)(O)[C@H]3C[C@@H]12 [TETRACYCLINE] | 32 | 0.5 | 64 | 0.0625 | 32 | 0.25 | 4
C[C@@H](O)C[C@@H](O)Cc1cc2cc(O)cc(O)c2c(=O)o1 | > 64 | > 64 | > 64 | > 64 | > 64 | > 64 | > 64
COC(=O)c1oc(=O)c2c(O)c3c(=O)cc(C)oc3cc2c1O | > 64 | > 64 | 8 | 4 | 2 | 2 | 8
